The results in this text go back to ChEMBL document CHEMBL1649302, “New small-molecule inhibitor class targeting human immunodeficiency virus type 1 virion maturation” (Antimicrob Agents Chemother, 2009).

In series [1] the test system is Human immunodeficiency virus 1. As to the kind of experiment: Antiviral activity against HIV1 NL4-3 infected in human MT2 cells assessed as protection against virus-induced cytopathogenicity after 6 days by XTT assay. The class given is functional, organism-based. The conditions noted are these: Human immunodeficiency virus 1, NL4-3, MT2, 144 h. The procedure, abridged: (§1)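 Host cells were infected with NL4-3 or IIIB (MOI 0.08) or RF (MOI 0.025–0.819) and seeded at 2 × 10⁴/well onto half-log compound dilutions. After 6 days, XTT/PMS was added for 4 h and formazan was read at 450 nm. EC50 was the concentration giving 50% of the formazan of uninfected, compound-free cells.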

Series [2] is described as follows: Cytotoxicity against human PM1 cells after 5 days by XTT assay. The class given is cell-based. A digest of the protocol: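 CC50 in uninfected PM1 cells was measured by the XTT dye-reduction method: XTT/PMS for 4 h, absorbance at 450 nm, 50% of compound-free formazan.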
Series [3] deals with Human immunodeficiency virus 1. As to the kind of experiment: Antiviral activity against HIV1 Ba-L infected in human PM1 cells assessed as inhibition of viral p24 antigen production after 5 days. The class given is functional, organism-based. As to conditions: Human immunodeficiency virus 1, Ba-L, PM1, 120 h. The procedure, abridged:
(§2)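 PM1 cells (NL4-3, Ba-L) or MT-2 cells (92HT594, 92HT599) were infected at MOI 0.16 for 2 h and washed. They were plated at 1 × 10⁴ cells/well (2 × 10⁵/ml) onto half-log compound dilutions. Supernatant p24 was quantified by ELISA at day 5. EC50 was the concentration giving a 50% decrease versus infected, compound-free cells.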

For series [4], the system named is Human immunodeficiency virus 1. Description: Antiviral activity against HIV1 92HT594 infected in human MT2 cells assessed as inhibition of viral p24 antigen production after 5 days. The class given is functional, organism-based. The conditions noted are these: Human immunodeficiency virus 1, 92HT594, MT2, 120 h. The procedure, abridged: as §2
Series [5] relates to Human immunodeficiency virus 1. As to the kind of experiment: Antiviral activity against HIV1 RF infected in human MT2 cells assessed as protection against virus-induced cytopathogenicity after 6 days by XTT assay. The class given is functional, organism-based. As to conditions: Human immunodeficiency virus 1, RF, MT2, 144 h. A digest of the protocol:
as §1

Series [6] is described as follows: Therapeutic index, ratio of CC50 for human MT2 cells to EC50 for HIV1 92HT599 infected in human MT2 cells. The format is cell-based. The conditions noted are these: read-out: TI. The procedure, abridged: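 TI was the mean CC50 (XTT, uninfected MT-2) divided by the mean EC50, determined for each cell line in each experiment.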
Series [7] relates to Human immunodeficiency virus 1. Description: Antiviral activity against HIV1 NL4-3 infected in human HeLa cells assessed as decrease in single-cycle viral infection after 72 hrs by beta-galactosidase reporter gene assay. The format is functional, organism-based. The conditions noted are these: Human immunodeficiency virus 1, NL4-3, HeLa. A digest of the protocol:
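HeLa CD4 LTR/beta-Gal cells (1 × 10⁴/well, DMEM + 10% FBS) were pre-dosed with half-log compound dilutions. They were infected at MOI 0.03 with single-cycle NL4-3 reporter virus made by cotransfecting HEK 293 cells with pNL4-3deltaEnv and an NL4-3 envelope vector. EC50 is from beta-gal reporter activity relative to infected untreated cells, across three experiments.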

For series [8], the system named is Human immunodeficiency virus 1. As to the kind of experiment: Antiviral activity against HIV1 harboring capsid I201V mutant protein infected in human HeLa cells assessed as decrease in viral infection after 72 hrs by beta-galactosidase reporter gene assay. The class given is functional, organism-based. The conditions noted are these: Human immunodeficiency virus 1, HeLa.

The subject of series [9] is Human immunodeficiency virus 1. As to the kind of experiment: Antiviral activity HIV1 ROJO infected in human PBMC after 7 days by scintillation counting. The conditions noted are these: Human immunodeficiency virus 1, ROJO, 168 h. The format is functional, organism-based. The procedure, abridged:
(§3)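 Fresh PBMCs from HIV/HBV-seronegative donors were PHA-stimulated (4 μg/ml, 48–72 h) and kept with IL-2 (20 U/ml), with at least two donors pooled. Cells were seeded at 5 × 10⁴/well and infected (final MOI ≅0.1) with nine compound concentrations in triplicate wells. After 7 days, reverse transcriptase activity was measured in cell-free supernatant.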

Series [10] has as its system Human immunodeficiency virus 1. As to the kind of experiment: Antiviral activity HIV1 WEJO infected in human PBMC after 7 days by scintillation counting. The format is functional, organism-based. The conditions noted are these: Human immunodeficiency virus 1, WEJO, 168 h. A digest of the protocol: as §3
Series [11] relates to Human immunodeficiency virus 1. As to the kind of experiment: Antiviral activity HIV1 91US005 infected in human PBMC after 7 days by scintillation counting. The class given is functional, organism-based. The conditions noted are these: Human immunodeficiency virus 1, 91US005, 168 h. The procedure, abridged: as §3
Series [12] concerns Human immunodeficiency virus 1. Description: Antiviral activity HIV1 92BR030 infected in human PBMC after 7 days by scintillation counting. The class given is functional, organism-based. The conditions noted are these: Human immunodeficiency virus 1, 92BR030, 168 h. The procedure, abridged: as §3
In series [13] the test system is Human immunodeficiency virus 1. Description: Antiviral activity HIV1 92HT594 infected in human PBMC after 7 days by scintillation counting. The format is functional, organism-based. The conditions noted are these: Human immunodeficiency virus 1, 92HT594, 168 h. A digest of the protocol: (§4)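 PBMCs came from buffy coats pooled from 3–4 seronegative donors, were PHA-stimulated (1.5 μg/ml, 3 days) and frozen. Thawed cells were infected 1 h at 37°C with virus input set by TCID50, then pelleted and resuspended in IL-2 (10 ng/ml). They were plated at 4 × 10⁵ cells/ml onto compounds for 7 days at 37°C. Supernatant RT activity was measured by Quan-T-RT scintillation assay.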

Series [14] deals with Human immunodeficiency virus 1. As to the kind of experiment: Antiviral activity HIV1 92HT599 infected in human PBMC after 7 days by scintillation counting. The format is functional, organism-based. As to conditions: Human immunodeficiency virus 1, 92HT599, 168 h. A digest of the protocol:
as §4

Series [15] relates to Human immunodeficiency virus 1. As to the kind of experiment: Antiviral activity HIV1 92US072 infected in human PBMC after 7 days by scintillation counting. The format is functional, organism-based. As to conditions: Human immunodeficiency virus 1, 92US072, 168 h. The procedure, abridged: as §3
For series [16], the system named is Human immunodeficiency virus 1. As to the kind of experiment: Antiviral activity HIV1 93BR021 infected in human PBMC after 7 days by scintillation counting. The class given is functional, organism-based. As to conditions: Human immunodeficiency virus 1, 93BR021, 168 h. The procedure, abridged: as §3
For series [17], the system named is Human immunodeficiency virus 1. As to the kind of experiment: Antiviral activity HIV1 96USHIPS7 infected in human PBMC after 7 days by scintillation counting. As to conditions: Human immunodeficiency virus 1, 96USHIPS7, 168 h. The class given is functional, organism-based. A digest of the protocol:
as §3

The nature of series [18]: Therapeutic index, ratio of CC50 for human PBMC to EC50 for HIV1 3B infected in human PBMC. As to conditions: read-out: TI. The procedure, abridged: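 TI was the mean PBMC CC50 divided by the mean EC50 from the 7-day PBMC reverse transcriptase assay.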
Series [19] can be described thus: Therapeutic index, ratio of CC50 for human PBMC to EC50 for HIV1 92HT594 infected in human PBMC. As to conditions: read-out: TI. A digest of the protocol:
(§5)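 Frozen PHA-stimulated (1.5 μg/ml, 3 days) buffy-coat PBMCs pooled from three or four seronegative donors. Infected with a TCID50-based virus input per 10⁶ cells for 1 h at 37°C, then pelleted and resuspended in 10 ng/ml IL-2. Plated at 4 × 10⁵ cells/ml on compound dilutions for 7 days at 37°C. Supernatant RT measured by Quan-T-RT. TI is mean CC50 divided by mean EC50.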

Series [20] in a line: Therapeutic index, ratio of CC50 for human PBMC to EC50 for HIV1 92HT599 infected in human PBMC. The conditions noted are these: read-out: TI. The procedure, abridged:
as §5

Series [21] can be described thus: Therapeutic index, ratio of CC50 for human PBMC to EC50 for HIV1 92US660 infected in human PBMC. The conditions noted are these: read-out: TI. A digest of the protocol:
(§6)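 PHA-stimulated (4 μg/ml, 48 to 72 h) PBMCs pooled from at least two seronegative donors, kept with 20 U/ml IL-2, plated at 5 × 10⁴ cells/well. Infected with clinical isolate (final MOI ≅0.1) alongside nine compound concentrations in triplicate wells, 7 days. Supernatant reverse transcriptase activity measured. TI is mean PBMC CC50 divided by mean EC50.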

The nature of series [22]: Therapeutic index, ratio of CC50 for human PBMC to EC50 for HIV1 93BR021 infected in human PBMC. The conditions noted are these: read-out: TI. The procedure, abridged:
as §6

The nature of series [23]: Therapeutic index, ratio of CC50 for human PBMC to EC50 for HIV1 96USHIPS7 infected in human PBMC. As to conditions: read-out: TI. The procedure, abridged:
as §6

With `CC(C)(C)c1ccc(C(Cn2cccc(C(F)(F)F)c2=O)NC2Cc3ccccc3C2)cc1` (stereo not drawn), the EC50 in [1] is 0.36 µM; in series [3], 5.3 µM; in series [4], 0.24 µM; in [5] it was above 16 µM; in [7] it was above 10 µM; in series [8], above 10 µM. Besides, the EC50 in [9] was above 17 µM; in series [10], 1.5 µM; in series [11], above 17 µM; in [12], above 17 µM; in [13] it was 1.1 µM; in series [14] it was 1.4 µM. For the same compound, the figures for the EC50 in series [15], in [16] and in series [17] were 0.005 µM, 0.04 µM and above 17 µM, respectively. Further, the CC50 at 120 h in [2] was 19 µM. Also, the selectivity ratio turned out to be 90 in series [6]; 53 in series [18]; 15 in [19]; 12 in series [20]; 1 in series [21]; 425 in series [22]. In addition, the selectivity ratio in series [23] is below 1.
